Test results reported in ChEMBL document CHEMBL3608303, “Discovery of novel potent and selective ligands for 5-HT2A receptor with quinazoline scaffold” (Bioorg Med Chem Lett, 2015).

How the values were obtained:
[1] = molecular target: T1, 5-hydroxytryptamine receptor 2A (Homo sapiens, UniProt P28223); experiment: Displacement of [3H]ketanserin hydrochloride from 5-HT2A receptor (unknown origin) expressed in HEK293 cell membranes incubated for 15 mins by liquid scintillation spectrometry relative to control; parameters: concentration or dose not given beside the values
T1 sequence (P28223 whole entry): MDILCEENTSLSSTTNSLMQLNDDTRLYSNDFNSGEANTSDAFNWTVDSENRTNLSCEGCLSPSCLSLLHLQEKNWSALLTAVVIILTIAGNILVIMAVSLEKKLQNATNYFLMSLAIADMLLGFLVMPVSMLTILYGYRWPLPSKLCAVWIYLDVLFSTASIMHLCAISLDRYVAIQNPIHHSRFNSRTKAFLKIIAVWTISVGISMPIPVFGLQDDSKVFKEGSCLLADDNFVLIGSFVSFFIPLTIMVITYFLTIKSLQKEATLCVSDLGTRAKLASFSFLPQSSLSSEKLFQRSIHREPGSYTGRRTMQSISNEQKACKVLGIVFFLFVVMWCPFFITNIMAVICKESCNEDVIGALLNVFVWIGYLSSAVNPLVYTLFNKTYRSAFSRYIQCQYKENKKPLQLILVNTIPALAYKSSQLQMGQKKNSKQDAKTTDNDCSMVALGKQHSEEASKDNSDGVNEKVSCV
Summary of the method: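 [3H]-Ketanserin displacement at 5-HT2A, first run as percent displacement of radioligand by a 10 μM test concentration.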

[2] = molecular target: T2, 5-hydroxytryptamine receptor 1A (Homo sapiens, UniProt P08908); experiment: (§1) Displacement of [3H]-8-OH-DPAT from 5-HT1A receptor (unknown origin) expressed in HEK293 cell membranes incubated for 15 mins by liquid scintillation spectrometry
T2 sequence (P08908 whole entry): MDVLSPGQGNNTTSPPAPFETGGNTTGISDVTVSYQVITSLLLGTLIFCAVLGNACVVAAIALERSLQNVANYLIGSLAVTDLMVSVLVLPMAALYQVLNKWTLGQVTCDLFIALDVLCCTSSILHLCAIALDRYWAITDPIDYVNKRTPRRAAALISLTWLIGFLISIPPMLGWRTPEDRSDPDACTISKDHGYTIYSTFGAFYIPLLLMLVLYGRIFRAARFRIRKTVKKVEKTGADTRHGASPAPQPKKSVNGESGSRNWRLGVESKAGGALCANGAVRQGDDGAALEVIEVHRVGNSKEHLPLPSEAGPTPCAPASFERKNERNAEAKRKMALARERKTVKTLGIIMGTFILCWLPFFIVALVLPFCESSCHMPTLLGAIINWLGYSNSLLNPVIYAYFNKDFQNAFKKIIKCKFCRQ

[3] = molecular target: T1, 5-hydroxytryptamine receptor 2A; experiment: Displacement of [3H]ketanserin hydrochloride from 5-HT2A receptor (unknown origin) expressed in HEK293 cell membranes incubated for 15 mins by liquid scintillation spectrometry
[4] = molecular target: T3, D(1A) dopamine receptor (Homo sapiens, UniProt P21728); settings: hek293
T3 sequence (P21728 whole entry): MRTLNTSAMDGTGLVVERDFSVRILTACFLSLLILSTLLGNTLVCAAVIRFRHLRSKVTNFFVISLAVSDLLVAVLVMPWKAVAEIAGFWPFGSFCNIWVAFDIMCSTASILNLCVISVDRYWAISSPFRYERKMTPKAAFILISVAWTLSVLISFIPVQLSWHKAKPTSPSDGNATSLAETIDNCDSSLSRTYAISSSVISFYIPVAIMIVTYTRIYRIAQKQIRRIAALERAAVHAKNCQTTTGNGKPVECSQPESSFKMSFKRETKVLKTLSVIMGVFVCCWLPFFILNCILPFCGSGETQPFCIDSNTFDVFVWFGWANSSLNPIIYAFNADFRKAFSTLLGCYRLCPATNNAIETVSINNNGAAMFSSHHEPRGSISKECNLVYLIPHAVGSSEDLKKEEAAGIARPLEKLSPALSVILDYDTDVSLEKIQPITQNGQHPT

[5] = molecular target: D(2) dopamine receptor (Homo sapiens, UniProt P14416); experiment: Displacement of [3H]-spiperone from dopamine D2 receptor (unknown origin) expressed in HEK293 cell membranes incubated for 15 mins by liquid scintillation spectrometry
Chain of D(2) dopamine receptor (P14416 whole entry): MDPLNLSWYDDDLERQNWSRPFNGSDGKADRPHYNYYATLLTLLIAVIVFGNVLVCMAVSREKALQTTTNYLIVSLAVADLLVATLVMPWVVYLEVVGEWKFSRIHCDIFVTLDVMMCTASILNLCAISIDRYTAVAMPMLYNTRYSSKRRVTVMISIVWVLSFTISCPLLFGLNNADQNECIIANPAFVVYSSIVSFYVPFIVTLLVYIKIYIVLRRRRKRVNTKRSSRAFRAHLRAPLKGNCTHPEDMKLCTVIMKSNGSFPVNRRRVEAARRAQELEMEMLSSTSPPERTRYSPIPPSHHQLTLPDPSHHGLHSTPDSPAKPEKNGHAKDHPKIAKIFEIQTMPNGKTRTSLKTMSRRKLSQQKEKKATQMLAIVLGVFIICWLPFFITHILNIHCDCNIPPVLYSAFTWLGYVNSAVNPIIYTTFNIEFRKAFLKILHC

[6] = molecular target: D(3) dopamine receptor (Homo sapiens, UniProt P35462); experiment: Displacement of [3H]-spiperone from dopamine D3 receptor (unknown origin) expressed in HEK293 cell membranes incubated for 15 mins by liquid scintillation spectrometry
Chain of D(3) dopamine receptor (P35462 whole entry): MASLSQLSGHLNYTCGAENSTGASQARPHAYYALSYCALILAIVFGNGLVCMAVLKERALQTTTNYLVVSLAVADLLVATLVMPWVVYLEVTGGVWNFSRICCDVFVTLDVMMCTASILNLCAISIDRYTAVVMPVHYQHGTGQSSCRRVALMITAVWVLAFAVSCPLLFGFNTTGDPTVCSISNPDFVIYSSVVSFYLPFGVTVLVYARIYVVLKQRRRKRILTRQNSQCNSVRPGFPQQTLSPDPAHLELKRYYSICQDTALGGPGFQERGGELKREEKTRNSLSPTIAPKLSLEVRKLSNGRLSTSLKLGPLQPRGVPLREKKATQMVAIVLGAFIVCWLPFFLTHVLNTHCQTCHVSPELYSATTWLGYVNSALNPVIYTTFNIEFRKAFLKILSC

[7] = molecular target: T1, 5-hydroxytryptamine receptor 2A; experiment: Agonist activity at 5-HT2A receptor (unknown origin) expressed in HEK293 cell membranes assessed as induction of [35S]-GTPgammaS binding incubated for 30 mins by liquid scintillation counting method; type: functional
[8] = molecular target: T1, 5-hydroxytryptamine receptor 2A; type: functional, cell-based, HEK293
[9] = molecular target: T4, 5-hydroxytryptamine receptor 1A (Homo sapiens) (UniProt P08908); experiment: as §1; parameters: concentration or dose not given beside the values
T4 sequence (whole entry): T2 sequence (P08908 whole entry)

[10] = molecular target: T3, D(1A) dopamine receptor; experiment: Displacement of [3H]-SCH-23390 from dopamine D1 receptor (unknown origin) expressed in HEK293 cell membranes incubated for 15 mins by liquid scintillation spectrometry

| Structure (SMILES) | inhibition [1] [%] | Ki [2] | Ki [3] [µM] | Ki [4] | Ki [5] | Ki ([6]; read-out: Ki) [µM] | EC50 [7] | inhibition [6] [%] | IC50 [8] [µM] | inhibition [9] [%] | inhibition [10] [%] | inhibition [5] [%] | Ki ([6]; hek293) |
| --- | --- | --- | --- | --- | --- | --- | --- | --- | --- | --- | --- | --- | --- |
| Fc1ccccc1Nc1nc(N2CCOCC2)nc2ccccc12 | > 90 | Not Active | 0.184 | Not Active | Not Active |  |  |  |  |  |  |  |  |
| OCCN1CCN(c2nc(NCc3ccccc3)c3ccccc3n2)CC1 | > 90 | Not Active | 0.52 | Not Active | Not Active | 1.44 |  |  |  |  |  |  |  |
| COc1ccccc1Nc1nc(N2CCNCC2)nc2ccccc12 | > 90 | Not Active | 0.0458 | Not Active | Not Active |  | Not Active |  |  |  |  |  |  |
| OCCN1CCN(c2nc(Nc3ccc(I)cc3)c3ccccc3n2)CC1 | > 90 |  | 0.383 |  |  |  |  |  |  |  |  |  |  |
| OCCN1CCN(c2nc(Nc3ccccc3F)c3ccccc3n2)CC1 | > 90 | Not Active | 0.0658 | Not Active | Not Active |  | Not Active | 10.1 | 1.37 |  |  |  |  |
| CC(C)c1ccc(Nc2nc(N3CCN(CCO)CC3)nc3ccccc23)cc1 | > 90 |  | 0.149 | Not Active | Not Active | 1.14 |  |  |  | 42.3 |  |  |  |
| Cc1ccc(Nc2nc(N3CCN(CCO)CC3)nc3ccccc23)c(C)c1 | > 90 |  | 0.268 | Not Active | Not Active |  |  | 39 |  | 81.2 |  |  |  |
| OCCN1CCN(c2nc(Nc3ccc(Br)cc3)c3ccccc3n2)CC1 |  | Not Active | 0.092 | Not Active | Not Active | 0.571 | Not Active |  | 27.7 |  |  |  |  |
| OCCN1CCN(c2nc(Nc3ccc(F)cc3)c3ccccc3n2)CC1 |  | Not Active | 0.12 | Not Active | Not Active |  | Not Active | 49.3 | 21.3 |  |  |  |  |
| Clc1ccc(Nc2nc(N3CCNCC3)nc3ccccc23)cc1 |  |  | 0.014 |  |  |  | Not Active | 78.8 | 1.66 | 88.6 | 83.9 | 71.4 |  |
| COc1ccc(Nc2nc(N3CCN(CCO)CC3)nc3ccccc23)cc1 | > 90 |  | 1.36 |  |  |  |  |  |  |  |  |  |  |
| COc1ccc(Nc2nc(N3CCN(CCO)CC3)nc3ccccc23)c(OC)c1 | > 90 | Not Active | 0.594 | Not Active | Not Active |  |  |  |  |  |  |  | Not Active |
| Fc1ccccc1Nc1nc(N2CCNCC2)nc2ccccc12 | > 90 | Not Active | 0.07 | Not Active | Not Active |  | Not Active | 22.5 |  |  |  |  |  |
| OCCN1CCN(c2nc(Nc3cccc(O)c3)c3ccccc3n2)CC1 | > 90 | Not Active | 0.0834 | Not Active | Not Active |  | Not Active | 11.7 | 9.12 |  |  |  |  |
| CC(C)(C)[C@@]1(O)CCN2C[C@@H]3c4ccccc4CCc4cccc(c43)[C@H]2C1 | > 90 |  |  |  |  |  |  |  |  |  |  |  |  |
| COc1ccccc1Nc1nc(N2CCN(CCO)CC2)nc2ccccc12 | > 90 |  | 0.146 | Not Active | Not Active |  |  | 0.9 |  | 52 |  |  |  |
| Clc1ccc(Nc2nc(N3CCOCC3)nc3ccccc23)cc1 | 45.3 |  |  |  |  |  |  |  |  | 16.7 | -9.36 |  |  |
| Fc1ccc(Nc2nc(N3CCOCC3)nc3ccccc23)cc1 | > 90 | Not Active | 0.235 | Not Active | Not Active |  |  | -0.57 |  |  |  |  |  |
| Ic1ccc(Nc2nc(N3CCNCC3)nc3ccccc23)cc1 | > 90 |  | 0.496 | Not Active | Not Active |  |  |  |  | 56.6 |  |  | Not Active |
| CC(C)c1ccc(Nc2nc(N3CCNCC3)nc3ccccc23)cc1 | > 90 |  | 0.0421 |  |  |  |  | 22.5 |  | 84.3 | 94.8 | 14 |  |
| OCCN1CCN(c2nc(Nc3ccc(Cl)cc3)c3ccccc3n2)CC1 |  |  | 0.109 |  |  |  | Not Active | 75.6 | 7.43 | 53.8 | 80.5 | 53 |  |
| CC(C)c1ccc(Nc2nc(Nc3ccc(C(C)C)cc3)c3ccccc3n2)cc1 | 5.91 | Not Active |  | Not Active | Not Active |  |  |  |  |  |  |  | Not Active |
| CC(C)c1ccc(Nc2nc(N(C)C)nc3ccccc23)cc1 | 75.1 | Not Active |  | Not Active | Not Active |  |  |  |  |  |  |  | Not Active |
